# Results from ChEMBL document CHEMBL5712072, “Epigenetic targeting of Hedgehog pathway transcriptional output through BET bromodomain inhibition” (Nat Med, 2014).
# Activity calls are given as the source filed them. The calls are words filed in the database; no cut-off is given here.
# Legend:
# MEF [1] = assay: Downregulation of Gli transcription in Sufu-/- MEF cells by immunoblot analysis; assay type: functional, cell-based; conditions: Mus musculus
# Method in brief: (§1)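 Sufu−/− MEFs exposed to DMSO or 1 uM of JQ1, GDC-0449, LDE225 or SANT-1; RIPA lysis 30min on ice, cleared 13000rpm 15min 4°C; SDS-PAGE immunoblot with anti-GLI1, β-tubulin as loading control.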
# MEF [2] = assay: Downregulation of Gli1 protein expression in Sufu-/- MEF cells by immunoblot analysis; assay type: functional, cell-based; conditions: Mus musculus; method in brief: as §1
# [3] = molecular target: Zinc finger protein GLI2 (Homo sapiens) (UniProt P10070); assay: Inhibition of human GLI2 expressed in Hh-Light2 cells assessed as reduction in Gli1 mRNA expression level by qRT-PCR analysis; assay type: cell-based
# Method in brief: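 Hh-Light2 cells transiently transfected (Turbofect) with full-length murine HA-Gli2-FL or N-terminally truncated human Myc-GLI2-DN; drugs (1 uM JQ1, GDC-0449, LDE225 or SANT-1) added 24hr post-transfection; Gli1 mRNA by SYBR Green qRT-PCR; mean of triplicates ± SD.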
# Medulloblastoma cell [4] = assay: Antiproliferative activity against in […] medulloblastoma cells expressing SmoWT-MB cells from mouse assessed as cell proliferation by EdU analysis; assay type: functional, cell-based
# Method in brief: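 SmoWT-MB cells given 0.1uM GDC-0449 or LDE225 (or JQ1 1 uM); 10uM EdU added for final 6-8hrs; EdU+ cells detected by Click-iT flow cytometry or imaging, DAPI counterstain; proliferation index = EdU+/DAPI+ cells; group means ± SD.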
# Medulloblastoma cell [5] = assay: Antitumor activity in […] medulloblastoma cells expressing SmoD477G mutant […] in NSG mouse assessed as reduction in tumor growth at 100 mg/kg/day, po; assay type: functional, organism-based
# Medulloblastoma cell [6] = assay: Antitumor activity in […] medulloblastoma expressing wildtype SMO […] in NSG mouse assessed as reduction in tumor growth at 100 mg/kg/day, po; assay type: functional, organism-based
# Method in brief: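 Flank allografts: 2x10e6 SmoWT-MB cells per flank (both flanks) in 4-6 week NSG mice; randomized after engraftment to vehicle, GDC-0449 100 mg/kg PO qd or JQ1 50 mg/kg IP qd, dosed until euthanasia required; caliper tumor measurement; group means ± S.E.M.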
# Medulloblastoma cell [7] = assay: Induction of apoptosis in human wildtype SMO expressing medulloblastoma cells assessed as viable cells by annexin-V/PI staining based flow cytometric analysis (reference value: 74.9%); assay type: functional
# Medulloblastoma cell [8] = assay: Induction of apoptosis in human wildtype SMO expressing medulloblastoma cells assessed as early apoptotic cells by annexin-V/PI staining based flow cytometric analysis (reference value: 0.59%); assay type: functional
# [9] = molecular target: Bromodomain-containing protein 4 (Mus musculus) (UniProt Q9ESU6); assay: Inhibition of BRD4 in mouse Hh-Light2 cells assessed as Gli1 mRNA level by qRT-PCR analysis
# [10] = molecular target: Bromodomain-containing protein 4 (Mus musculus) (UniProt Q9ESU6); assay: Inhibition of BRD4 in mouse Hh-Light2 cells assessed as inhibition in Gli1 protein level by immunoblot analysis
# Medulloblastoma cell [11] = assay: Induction of apoptosis in mouse wildtype SMO expressing medulloblastoma cells assessed as necrotic cells by annexin-V/PI staining based flow cytometric analysis (reference value: 22%)
# Medulloblastoma cell [12] = assay: Induction of apoptosis in mouse wildtype SMO expressing medulloblastoma cells assessed as late apoptotic cells by annexin-V/PI staining based flow cytometric analysis (reference value: 2.5%)
# [13] = system: Basal cell carcinoma cell (Mus musculus); assay: Antitumor activity in mouse basal cell carcinoma allografted in mouse assessed as reduction in tumor growth at 100 mg/kg/day, ip
# Zinc finger protein GLI2 (Homo sapiens), sequence (P10070 whole entry, the tested form may be a part): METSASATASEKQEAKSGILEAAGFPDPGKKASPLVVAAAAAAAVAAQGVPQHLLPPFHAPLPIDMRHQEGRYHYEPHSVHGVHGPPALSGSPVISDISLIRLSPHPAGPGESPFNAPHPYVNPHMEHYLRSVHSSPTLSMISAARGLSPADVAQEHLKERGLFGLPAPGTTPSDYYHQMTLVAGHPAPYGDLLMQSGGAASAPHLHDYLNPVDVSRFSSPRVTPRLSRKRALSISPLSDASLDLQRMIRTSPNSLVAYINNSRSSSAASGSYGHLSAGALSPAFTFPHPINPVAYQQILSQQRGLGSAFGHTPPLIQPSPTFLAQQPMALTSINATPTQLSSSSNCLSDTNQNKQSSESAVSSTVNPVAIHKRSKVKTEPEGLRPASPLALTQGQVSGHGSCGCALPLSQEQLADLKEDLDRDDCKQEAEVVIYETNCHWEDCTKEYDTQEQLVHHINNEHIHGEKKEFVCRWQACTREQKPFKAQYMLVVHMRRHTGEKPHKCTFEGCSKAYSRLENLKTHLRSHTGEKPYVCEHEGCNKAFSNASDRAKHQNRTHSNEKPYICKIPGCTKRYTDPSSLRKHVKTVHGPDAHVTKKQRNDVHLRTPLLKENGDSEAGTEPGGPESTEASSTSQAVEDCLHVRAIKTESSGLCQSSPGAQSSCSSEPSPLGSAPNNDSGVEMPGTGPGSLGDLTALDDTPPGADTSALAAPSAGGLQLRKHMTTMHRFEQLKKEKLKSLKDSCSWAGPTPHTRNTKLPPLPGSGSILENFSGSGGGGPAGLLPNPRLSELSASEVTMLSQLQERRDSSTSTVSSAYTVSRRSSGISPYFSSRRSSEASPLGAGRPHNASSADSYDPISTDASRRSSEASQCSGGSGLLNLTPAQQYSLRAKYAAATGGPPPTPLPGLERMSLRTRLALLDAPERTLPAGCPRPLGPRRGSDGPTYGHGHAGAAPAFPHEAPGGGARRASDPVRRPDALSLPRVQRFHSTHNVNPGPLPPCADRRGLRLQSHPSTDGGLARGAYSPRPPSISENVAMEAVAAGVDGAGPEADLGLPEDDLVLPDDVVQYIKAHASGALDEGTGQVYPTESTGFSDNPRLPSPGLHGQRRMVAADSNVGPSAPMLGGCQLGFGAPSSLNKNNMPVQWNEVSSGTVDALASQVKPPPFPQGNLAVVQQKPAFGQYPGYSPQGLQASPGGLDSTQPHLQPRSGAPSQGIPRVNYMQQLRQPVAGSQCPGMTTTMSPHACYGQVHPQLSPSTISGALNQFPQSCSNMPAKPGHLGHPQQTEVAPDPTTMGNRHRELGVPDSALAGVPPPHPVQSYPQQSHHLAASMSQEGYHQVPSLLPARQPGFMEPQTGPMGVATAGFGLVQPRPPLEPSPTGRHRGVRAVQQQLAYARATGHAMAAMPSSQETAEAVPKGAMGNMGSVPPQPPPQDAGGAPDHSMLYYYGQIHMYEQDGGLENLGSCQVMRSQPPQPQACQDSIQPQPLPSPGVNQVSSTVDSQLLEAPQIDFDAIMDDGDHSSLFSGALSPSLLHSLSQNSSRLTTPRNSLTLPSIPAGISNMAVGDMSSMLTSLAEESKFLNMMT
inhibition [3],inhibition [9],inhibition [10],Structure (SMILES),Activity (MEF [1]),Activity (MEF [2]),Activity (Medulloblastoma cell [4]),Activity (Medulloblastoma cell [5]),Activity (Medulloblastoma cell [6]),Activity (Medulloblastoma cell [7]) [%],Activity (Medulloblastoma cell [8]) [%],Activity (Medulloblastoma cell [11]) [%],Activity (Medulloblastoma cell [12]) [%],Activity [13]
inactive,Active,Active,CS(=O)(=O)c1ccc(C(=O)Nc2ccc(Cl)c(-c3ccccn3)c2)c(Cl)c1 [VISMODEGIB],inactive,inactive,Active,inactive,Active,40.8,1.01,51.2,6.98,
inactive,Active,Active,Cc1nn(-c2ccccc2)c(C)c1/C=N/N1CCN(Cc2ccccc2)CC1,inactive,inactive,,,,,,,,
,,,CNCc1ccc(C)c(NC(=O)c2ccc(Nc3nc(-c4ccccc4)c4ccccc4n3)cc2)c1,,,,,,,,,,Active
